Converted amounts (≈) assume the structure as drawn. Values belong to the compound of their own block, whether it stands above or below them. The source made the active and inactive calls. The rule behind the calls is not given here.
What was measured:
Rattus norvegicus = species on record: Rattus norvegicus; assay: Displacement of [3H]-flunitrazepam from rat brain GABA-A receptor benzodiazepine site […] at 10 uM after 60 to 90 mins by scintillation counting; details: tested as the 2H-labelled form
[1] = Aqueous solubility of the compound in DI water at pH 7 after 2 hrs by LC-MS analysis; assay type: physicochemical; details: buffer, pH 7, 2 h
Summary of the method: (§1)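 10 mg compound dissolved in 2 mL DMAC; 10 μL of this added to 2 mL DI water (pH 7, sonicated) or 2 mL 0.01 M aq HCl (pH 2), held 2 h at 37 °C. Filtered through 0.45 micron filter, then quantified by LC-MS in SIM mode against calibration curves of standards in DMAC (n = 5); n=3.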

[2] = biological target: GABA-A receptor; alpha-5/beta-3/gamma-2 (Homo sapiens) (UniProt P18507+P28472+P31644); assay: Positive allosteric modulation of GABA-A receptor alpha5beta3gamma2 (unknown origin) expressed in Xenopus laevis oocytes assessed as potentiation of EC3 GABA induced currents up to 1 uM at -60 mV holding potential by electrophysiological method relative to GABA; assay type: cell-based
Summary of the method: (§2)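 Stage 5–6 defolliculated Xenopus oocytes were injected with 2.5 ng total mRNA per oocyte: α1, α2, α3 or α5 with β3 and γ2 at 1:1:5, and α4 or α6 with β3 and γ2 at 3:1:5. Oocytes were kept ≥36 h at 18 °C in NDE medium before recording. Compounds were co-applied with GABA titrated to EC3-5 for each oocyte. Curves were fitted with the Hill equation; mean ± SEM from ≥3 oocytes across two batches.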

[3] = biological target: GABA-A receptor; alpha-6/beta-3/gamma-2 (Homo sapiens) (UniProt P18507+P28472+Q16445); assay: Positive allosteric modulation of GABA-A receptor alpha6beta3gamma2 (unknown origin) expressed in Xenopus laevis oocytes assessed as potentiation of EC3 GABA induced currents at 30 uM at -60 mV holding potential by electrophysiological method relative to GABA; assay type: cell-based; summary of the method: as §2
Mus musculus = assay: Neurotoxicity in Swiss Webster mouse assessed as induction of motor impairment at 40 mg/kg administered via oral gavage measured after 10 to 60 mins by rotarod method; assay type: toxicity, organism-based; details: in vivo
Summary of the method: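 Female mice were given a single oral gavage dose of 40 mg/kg, either in 50% PBS/40% propylene glycol/10% DMSO or, for poorly soluble compounds, in 2% polyethylene glycol plus 2.5% hydroxymethyl cellulose. Rotarod performance was tested 10, 30 and 60 min after dosing, with diazepam 5 mg/kg as positive control.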

[4] = biological target: GABA A receptor alpha-4/beta-3/gamma-2 (Homo sapiens) (UniProt P18507+P28472+P48169); assay: Positive allosteric modulation of GABA-A receptor alpha4beta3gamma2 (unknown origin) expressed in Xenopus laevis oocytes assessed as potentiation of EC3 GABA induced currents up to 1 uM at -60 mV holding potential by electrophysiological method relative to GABA; assay type: cell-based; summary of the method: as §2
[5] = biological target: GABA-A receptor; alpha-3/beta-3/gamma-2 (Homo sapiens) (UniProt P18507+P28472+P34903); assay: Positive allosteric modulation of GABA-A receptor alpha3beta3gamma2 (unknown origin) expressed in Xenopus laevis oocytes assessed as potentiation of EC3 GABA induced currents up to 1 uM at -60 mV holding potential by electrophysiological method relative to GABA; assay type: cell-based; summary of the method: as §2
[6] = biological target: Voltage-gated inwardly rectifying potassium channel KCNH2 (Homo sapiens, UniProt Q12809); assay: Displacement of [3H]-dofetilide from human ERG expressed in HEK cell membranes at >10 uM after 60 to 90 mins by scintillation counting
[7] = Solubility of the compound in 0.01M HCl at pH 2 after 2 hrs by LC-MS analysis; assay type: physicochemical; details: buffer, pH 2, 2 h; summary of the method: as §1
[8] = biological target: GABA-A receptor; alpha-2/beta-3/gamma-2 (Homo sapiens) (UniProt P18507+P28472+P47869); assay: Positive allosteric modulation of GABA-A receptor alpha2beta3gamma2 (unknown origin) expressed in Xenopus laevis oocytes assessed as potentiation of EC3 GABA induced currents up to 1 uM at -60 mV holding potential by electrophysiological method relative to GABA; assay type: cell-based; summary of the method: as §2
[9] = biological target: GABA-A receptor; alpha-1/beta-3/gamma-2 (Homo sapiens) (UniProt P14867+P18507+P28472); assay: Positive allosteric modulation of GABA-A receptor alpha1beta3gamma2 (unknown origin) expressed in Xenopus laevis oocytes assessed as potentiation of EC3 GABA induced currents up to 1 uM at -60 mV holding potential by electrophysiological method relative to GABA; assay type: cell-based; summary of the method: as §2
Liver = assay: Half life in human liver microsomes at 10 uM by LC-MS/MS analysis; assay type: ADME, microsome
Summary of the method: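 Compound at 10 μM final was preincubated 5 min at 37 °C with NADPH regenerating system in phosphate buffer, pH 7.4. Human or mouse liver microsomes (0.5 mg/mL protein) were added to start the reaction. Samples were taken at 0 (no microsomes) and 10–60 min and measured by LC-MS/MS against an internal standard. Half-life = 0.693/k, with k the slope of ln peak-area ratio versus time. Three experiments, each in duplicate.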

[10] = Metabolic stability in mouse liver microsomes assessed as parent compound remaining at 10 uM after 60 mins by LC-MS analysis; assay type: ADME, microsome; details: read-out: Stability
Summary of the method: (§3)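 The 60 min samples of the microsomal incubation (10 μM compound, human or mouse liver microsomes at 0.5 mg/mL, NADPH regenerating system, 37 °C) were analysed by LC-MS. Detection used SIM mode with dual ESI/APCI ionization, calibrated to the retention times and masses of the parent and its O-demethylated metabolites. Peak intensities were measured.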

[11] = Metabolic stability in human liver microsomes assessed as parent compound remaining at 10 uM after 60 mins by LC-MS analysis; assay type: ADME, microsome; details: read-out: Stability; summary of the method: as §3
[12] = Drug level in human liver microsomes treated with 7-Methoxy-2-(6-methoxy-d3-pyridin-3-yl)-2,5-dihydro-3Hpyrazolo[4,3-c]quinolin-3-one after 60 mins by LC-MS analysis; assay type: ADME; details: 1 h
[13] = Drug level in mouse liver microsomes treated with 7-Methoxy-2-(6-methoxy-d3-pyridin-3-yl)-2,5-dihydro-3Hpyrazolo[4,3-c]quinolin-3-one after 60 mins by LC-MS analysis; assay type: ADME; details: 1 h
[14] = Drug level in mouse liver microsomes treated with 7-Methoxy-2-(4-methoxy-d3-phenyl)-2,5-dihydro-3H-pyrazolo-[4,3-c]quinolin-3-one after 60 mins by LC-MS analysis; assay type: ADME; details: 1 h
[15] = Drug level in human liver microsomes treated with 7-Methoxy-2-(4-methoxy-d3-phenyl)-2,5-dihydro-3H-pyrazolo-[4,3-c]quinolin-3-one after 60 mins by LC-MS analysis; assay type: ADME; details: 1 h
[16] = Drug level in mouse liver microsomes treated with 7-Methoxy-d3-2-(4-methoxyphenyl)-2,5-dihydro-3H-pyrazolo-[4,3-c]quinolin-3-one after 60 mins by LC-MS analysis; assay type: ADME; details: 1 h
[17] = Drug level in human liver microsomes treated with 7-Methoxy-d3-2-(4-methoxyphenyl)-2,5-dihydro-3H-pyrazolo-[4,3-c]quinolin-3-one after 60 mins by LC-MS analysis; assay type: ADME; details: 1 h
[18] = Drug level in mouse liver microsomes treated with 7-Methoxy-d3-2-(6-methoxypyridin-3-yl)-2,5-dihydro-3Hpyrazolo[4,3-c]quinolin-3-one after 60 mins by LC-MS analysis; assay type: ADME; details: 1 h
[19] = Drug level in human liver microsomes treated with 7-Methoxy-d3-2-(6-methoxypyridin-3-yl)-2,5-dihydro-3Hpyrazolo[4,3-c]quinolin-3-one after 60 mins by LC-MS analysis; assay type: ADME; details: 1 h
[20] = biological target: Mu-type opioid receptor (Homo sapiens) (UniProt P35372); assay: Displacement of [3H]-DAMGO from human recombinant MOR expressed in HEK293 cells at 10 uM after 60 to 90 mins by scintillation counting; assay type: cell-based; details: tested as the 2H-labelled form
[21] = biological target: 5-hydroxytryptamine receptor 2B (Homo sapiens) (UniProt P41595); assay: Displacement of [3H]-LSD from human recombinant 5HT2B receptor expressed in HEK293 cells at 10 uM after 60 to 90 mins by scintillation counting; assay type: cell-based; details: tested as the 2H-labelled form
[22] = biological target: T1, 5-hydroxytryptamine receptor 2C (Homo sapiens) (UniProt P28335); assay: Displacement of [3H]-mesulergine from human recombinant 5HT2C receptor expressed in HEK293T cells at 10 uM after 60 to 90 mins by scintillation counting; assay type: cell-based; details: HEK-293T, tested as the 2H-labelled form
T1 sequence (whole entry): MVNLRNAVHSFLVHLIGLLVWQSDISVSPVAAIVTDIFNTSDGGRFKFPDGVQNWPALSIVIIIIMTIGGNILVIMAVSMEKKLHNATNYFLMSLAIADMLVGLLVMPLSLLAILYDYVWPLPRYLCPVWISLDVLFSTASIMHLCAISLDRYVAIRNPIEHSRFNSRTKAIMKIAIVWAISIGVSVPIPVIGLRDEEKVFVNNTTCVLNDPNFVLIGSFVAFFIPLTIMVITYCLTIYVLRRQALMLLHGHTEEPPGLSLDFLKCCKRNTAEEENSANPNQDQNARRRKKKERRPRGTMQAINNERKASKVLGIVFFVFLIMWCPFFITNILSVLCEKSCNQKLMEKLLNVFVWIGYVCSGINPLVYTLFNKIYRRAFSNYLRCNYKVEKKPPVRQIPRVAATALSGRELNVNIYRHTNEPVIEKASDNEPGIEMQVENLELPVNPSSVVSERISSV

[23] = biological target: 5-hydroxytryptamine receptor 7 (Homo sapiens) (UniProt P34969); assay: Displacement of [3H]-LSD from human recombinant 5HT7 receptor expressed in HEK293 cells at 10 uM after 60 to 90 mins by scintillation counting; assay type: cell-based; details: tested as the 2H-labelled form
Chain of 5-hydroxytryptamine receptor 7 (Homo sapiens) (P34969 whole entry): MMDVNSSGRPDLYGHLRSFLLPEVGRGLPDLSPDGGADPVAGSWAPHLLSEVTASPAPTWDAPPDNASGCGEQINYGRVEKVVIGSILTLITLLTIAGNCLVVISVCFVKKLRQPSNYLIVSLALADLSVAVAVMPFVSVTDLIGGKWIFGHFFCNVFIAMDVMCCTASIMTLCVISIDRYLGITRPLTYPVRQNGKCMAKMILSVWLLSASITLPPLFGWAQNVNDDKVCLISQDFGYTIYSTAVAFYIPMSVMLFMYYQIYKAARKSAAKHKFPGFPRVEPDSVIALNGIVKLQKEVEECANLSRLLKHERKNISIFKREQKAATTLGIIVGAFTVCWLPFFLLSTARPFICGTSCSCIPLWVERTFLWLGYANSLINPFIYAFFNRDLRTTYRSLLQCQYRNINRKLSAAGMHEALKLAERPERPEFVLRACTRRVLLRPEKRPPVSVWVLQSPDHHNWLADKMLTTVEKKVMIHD

Chain of Voltage-gated inwardly rectifying potassium channel KCNH2 (Q12809 whole entry): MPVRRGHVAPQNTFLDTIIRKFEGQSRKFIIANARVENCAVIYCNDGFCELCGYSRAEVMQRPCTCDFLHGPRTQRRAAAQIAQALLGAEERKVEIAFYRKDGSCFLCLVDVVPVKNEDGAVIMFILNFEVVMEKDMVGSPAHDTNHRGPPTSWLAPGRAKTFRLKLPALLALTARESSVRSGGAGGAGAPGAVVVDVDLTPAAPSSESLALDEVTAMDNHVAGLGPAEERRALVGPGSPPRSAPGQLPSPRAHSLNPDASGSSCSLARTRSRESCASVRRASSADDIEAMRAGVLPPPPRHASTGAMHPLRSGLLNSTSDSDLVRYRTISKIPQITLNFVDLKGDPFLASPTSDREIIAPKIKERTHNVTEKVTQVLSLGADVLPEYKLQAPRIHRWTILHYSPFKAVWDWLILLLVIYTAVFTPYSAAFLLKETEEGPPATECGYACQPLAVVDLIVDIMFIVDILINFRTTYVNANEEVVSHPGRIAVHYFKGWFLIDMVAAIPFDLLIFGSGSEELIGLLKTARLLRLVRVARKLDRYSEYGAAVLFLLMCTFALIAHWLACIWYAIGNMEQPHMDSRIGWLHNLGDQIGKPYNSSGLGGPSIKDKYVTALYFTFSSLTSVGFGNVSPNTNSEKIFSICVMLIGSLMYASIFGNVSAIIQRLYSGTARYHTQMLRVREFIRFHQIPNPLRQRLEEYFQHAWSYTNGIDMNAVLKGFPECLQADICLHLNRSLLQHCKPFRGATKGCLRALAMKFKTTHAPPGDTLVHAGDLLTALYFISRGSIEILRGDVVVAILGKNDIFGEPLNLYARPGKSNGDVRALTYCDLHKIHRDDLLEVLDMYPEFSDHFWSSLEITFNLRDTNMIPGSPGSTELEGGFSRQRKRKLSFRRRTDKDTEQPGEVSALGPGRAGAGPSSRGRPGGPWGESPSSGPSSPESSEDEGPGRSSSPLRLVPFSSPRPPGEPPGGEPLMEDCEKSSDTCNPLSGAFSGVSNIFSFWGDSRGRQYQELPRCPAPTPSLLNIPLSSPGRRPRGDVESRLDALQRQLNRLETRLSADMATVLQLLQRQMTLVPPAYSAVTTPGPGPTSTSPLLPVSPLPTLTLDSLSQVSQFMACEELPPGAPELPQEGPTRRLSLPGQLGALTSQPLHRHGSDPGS
Chain of Mu-type opioid receptor (Homo sapiens) (P35372 whole entry): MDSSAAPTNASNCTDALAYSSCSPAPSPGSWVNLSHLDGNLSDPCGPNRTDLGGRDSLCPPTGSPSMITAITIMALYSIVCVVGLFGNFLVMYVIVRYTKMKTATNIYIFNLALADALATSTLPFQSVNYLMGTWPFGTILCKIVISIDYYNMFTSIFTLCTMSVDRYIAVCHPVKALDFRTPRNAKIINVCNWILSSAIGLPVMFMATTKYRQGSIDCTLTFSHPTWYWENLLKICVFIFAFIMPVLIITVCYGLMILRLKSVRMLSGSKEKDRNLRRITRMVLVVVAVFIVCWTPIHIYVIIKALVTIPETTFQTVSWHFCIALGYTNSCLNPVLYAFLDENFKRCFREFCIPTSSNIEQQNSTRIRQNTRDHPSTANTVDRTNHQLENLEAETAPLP
Chain of 5-hydroxytryptamine receptor 2B (Homo sapiens) (P41595 whole entry): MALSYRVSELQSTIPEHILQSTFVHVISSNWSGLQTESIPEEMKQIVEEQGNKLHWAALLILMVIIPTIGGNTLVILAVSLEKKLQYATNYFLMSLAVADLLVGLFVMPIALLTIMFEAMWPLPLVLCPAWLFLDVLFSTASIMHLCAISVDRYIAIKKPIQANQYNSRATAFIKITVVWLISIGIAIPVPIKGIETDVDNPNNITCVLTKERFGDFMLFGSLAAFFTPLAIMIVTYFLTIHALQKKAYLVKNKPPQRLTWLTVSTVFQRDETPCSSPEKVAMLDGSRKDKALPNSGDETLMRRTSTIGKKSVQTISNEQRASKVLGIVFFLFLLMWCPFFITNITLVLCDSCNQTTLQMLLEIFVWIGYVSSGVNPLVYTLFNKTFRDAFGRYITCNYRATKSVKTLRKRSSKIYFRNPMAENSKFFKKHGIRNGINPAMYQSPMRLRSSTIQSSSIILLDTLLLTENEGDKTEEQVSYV

SMILES: COc1cccc(-n2nc3c4cc(Cl)ccc4[nH]cc-3c2=O)c1
inhibition (Rattus norvegicus): Active
solubility [1]: 6.8 µM (≈ 2.22 µg/mL)
Activity [2]: < 0%
Activity [3]: 400%
Activity ([3]; tested as the 2H-labelled form): inactive
Activity (Mus musculus): Non-Toxic
Activity [4]: < 0%
Activity [5]: < 0%
inhibition (INH) [6]: Not Active
solubility [7]: 2.6 µM (≈ 0.847 µg/mL)
Activity [8]: < 0%
Activity [9]: < 0%
t1/2 (Liver): 3.4 h
remaining at 1 h, 10 µM [10]: 59.8%
remaining at 1 h, 10 µM [11]: 81.4%

SMILES: [2H]C([2H])([2H])Oc1ccc(-n2nc3c4ccc(O)cc4[nH]cc-3c2=O)cn1
Drug metabolism [12]: Metabolite_Detected
Drug metabolism [13]: Metabolite_Detected

SMILES: COc1ccc2c3nn(-c4ccc(O)cc4)c(=O)c-3c[nH]c2c1
Drug metabolism [14]: Metabolite_Detected
Drug metabolism [15]: Metabolite_Detected

SMILES: [2H]C([2H])([2H])Oc1ccc2c3nn(-c4ccc(O)nc4)c(=O)c-3c[nH]c2c1
Drug metabolism [18]: Metabolite_Detected
Drug metabolism [19]: Metabolite_Detected

SMILES: [2H]C([2H])([2H])Oc1ccc(-n2nc3c4ccc(O)cc4[nH]cc-3c2=O)cc1
Drug metabolism [14]: Metabolite_Detected
Drug metabolism [15]: Metabolite_Detected

SMILES: COc1ccc(-n2nc3c4ccc(Br)cc4[nH]cc-3c2=O)cc1
inhibition (Rattus norvegicus): Active
solubility [1]: 8.3 µM (≈ 3.07 µg/mL)
Activity [2]: < 0%
inhibition [20]: Active
Activity [3]: 900%
Activity ([3]; tested as the 2H-labelled form): inactive
Activity (Mus musculus): Non-Toxic
Activity [4]: < 0%
inhibition [21]: Active
Activity [5]: < 0%
inhibition [22]: Active
inhibition [23]: Active
inhibition (INH) [6]: Not Active
solubility [7]: 3.3 µM (≈ 1.22 µg/mL)
Activity [8]: < 0%
Activity [9]: < 0%
t1/2 (Liver): 1.7 h
remaining at 1 h, 10 µM [10]: 69%
remaining at 1 h, 10 µM [11]: 66.9%

SMILES: [2H]C([2H])([2H])Oc1ccc2c3nn(-c4ccc(O)cc4)c(=O)c-3c[nH]c2c1
Drug metabolism [16]: Metabolite_Detected
Drug metabolism [17]: Metabolite_Detected

SMILES: COc1ccc(-n2nc3c4ccc(O)cc4[nH]cc-3c2=O)cc1
Drug metabolism [16]: Metabolite_Detected
Drug metabolism [17]: Metabolite_Detected

The next lines start with the values.

Drug metabolism [16]: Metabolite_Detected
Drug metabolism [17]: Metabolite_Detected
Drug metabolism [14]: Metabolite_Detected
Drug metabolism [15]: Metabolite_Detected
SMILES: O=c1c2c[nH]c3cc(O)ccc3c-2nn1-c1ccc(O)cc1

Drug metabolism [18]: Metabolite_Detected
Drug metabolism [19]: Metabolite_Detected
SMILES: COc1ccc(-n2nc3c4ccc(O)cc4[nH]cc-3c2=O)cn1

Drug metabolism [12]: Metabolite_Detected
Drug metabolism [13]: Metabolite_Detected
SMILES: COc1ccc2c3nn(-c4ccc(O)nc4)c(=O)c-3c[nH]c2c1

Drug metabolism [18]: Metabolite_Detected
Drug metabolism [12]: Metabolite_Detected
Drug metabolism [19]: Metabolite_Detected
Drug metabolism [13]: Metabolite_Detected
SMILES: O=c1c2c[nH]c3cc(O)ccc3c-2nn1-c1ccc(O)nc1
